Measurements gathered from unrelated publications.
Lines come from different studies, so protocols differ.
Target: Serine/threonine-protein kinase Nek4 (NEK4, Homo sapiens, UniProt P51957)

| Structure (SMILES) | effect on | mode | method | tested at | endpoint | value |
| --- | --- | --- | --- | --- | --- | --- |
| CC(=O)N1CCC(c2ccc(C(=O)NC3=NCCN3)cc2C(F)(F)F)CC1 | cell-free assay | – | competition with immobilised ligand | 1 µM | remaining binding | 100% |
| COc1cc(Cl)c(C(=O)N[C@@H](CN[C@H]2CC[C@@H](N)CC2)Cc2ccc(C#N)cc2)cc1-c1ccc(CN[C@H](C)c2ccc(C)cc2)o1 | enzyme activity | inhibitor | – | 1 µM | remaining activity | 106% |
| Nc1ncnc2occ(-c3ccc(NC(=O)Nc4cc(C(F)(F)F)ccc4F)cc3)c12 | cell-free assay | inhibitor | – | 20 µM | remaining signal | 2.8% |
| C[C@@]1(Cc2ccc(C#N)cc2)C(=O)N(c2cc(Cl)cc(Cl)c2)c2ncc(C(=O)NC3(c4nc(C5CCC5)no4)CC3)n21 | cell-free assay | – | competition with immobilised ligand | 1 µM | remaining binding | 12% |
| c1ccc(CNc2nc(N3CCOc4ccccc43)nc3c2CCCC3)cc1 | target engagement in cells | inhibitor | chemoproteomics | 20 mM | inhibition | -18.5% |
| COc1cc2ncnc(Nc3ccc(Oc4ccccc4)c(C)c3C)c2cc1OC | enzyme activity | inhibitor | – | 1 µM | inhibition | 2% |
| CN1CC(Oc2cnc(C#N)cc2-c2ccn3nc(NC(=O)C4CC4)cc3c2)C1 | enzyme activity | inhibitor | – | 1 µM | inhibition | 2% |
| COCCOc1nc(-c2ccc(Cl)nc2)nc2c1CN(C(=O)c1ncn3ccccc13)CC2 | cell-free assay | – | competition with immobilised ligand | 0.1 µM | remaining binding | 100% |
| CN(C)C1CCN(CC#Cc2nn(C3CCCC3)c3nc(NCc4ccccc4)ncc23)C1 (stereo not drawn) | enzyme activity | inhibitor | FRET | 10 µM | inhibition | 12% |
| CCCCNc1ncc2c(-c3ccc(F)cc3)nn(C[C@H]3CC[C@H](N)CC3)c2n1 | target engagement in cells | inhibitor | chemoproteomics | 20 mM | inhibition | -16.7% |
| COc1ccc2c(c1)O[C@@H](c1ccc(OC)c(OC)c1)C[C@H]2NC(=O)C1(c2ccc3c(c2)OC(F)(F)O3)CC1 | cell-free assay | – | competition with immobilised ligand | 1 µM | remaining binding | 75% |
| CC(C)(C)c1nc(-c2cccc(NS(=O)(=O)c3c(F)cccc3F)c2F)c(-c2ccnc(N)n2)s1 | enzyme activity | inhibitor | radiometric | 1 µM | remaining activity | 92% |
| O=C(Nc1cnn(-c2csc(C(=O)NC3COC3)c2)c1)Nc1c(F)cccc1Cl | enzyme activity | inhibitor | – | 5 µM | remaining activity | 90.8% |
| Clc1ccc(Nc2nnc(Cc3ccncc3)c3ccccc23)cc1 | cell-free assay | – | – | 0.5 µM | remaining signal | 97.7% |
| CCCOc1ccc([C@H]2[C@H](C(=O)O)[C@@H](c3ccc4c(c3)OCO4)CN2CC(=O)Nc2c(CC)cccc2CC)cc1 | cell-free assay | – | competition with immobilised ligand | 1 µM | remaining binding | 71% |
| CCCS(=O)(=O)Nc1ccc(F)c(C(=O)c2c[nH]c3ncc(-c4ccc(Cl)cc4)cc23)c1F | enzyme activity | inhibitor | – | 1 µM | inhibition | < 10% |
| CCC(=O)N[C@@H]1CC[C@H](C(=O)N(C)c2ccc(-c3nc4ccccc4o3)cc2)C1 | cell-free assay | – | competition with immobilised ligand | 1 µM | remaining binding | 95% |
| O=C1Nc2ccc(Cl)cc2C1=Cc1cc(Cl)c(O)c(Cl)c1 | cell-free assay | – | – | 0.5 µM | remaining signal | 88.2% |
